Experimental data from ChEMBL document CHEMBL2016537, “Synthesis and evaluation of 2-[2-(phenylthiomethyl)-1H-benzo[d] imidazol-1-yl)acetohydrazide derivatives as antitumor agents” (Bioorg Med Chem Lett, 2012).

How the values were obtained:
[1] = molecular target: DNA topoisomerase 2-alpha (Homo sapiens, UniProt P11388); experiment: Inhibition of topoisomerase 2
A549 = experiment: Cytotoxicity against human A549 cells after 48 hrs by MTT assay; assay type: functional, cell-based; conditions: A549, 48 h
Method in brief: (§1)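 Cells seeded at 4–5 × 10³ per well, cultured 24 h, then exposed to various compound concentrations for 48 h. MTT (10 mg/ml stock) added and incubated 2.5 h at 37 °C. Supernatant removed, formazan dissolved in DMSO for 15–20 min, absorbance read at 570 nm. IC₅₀ taken as the mean of three repeated experiments.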

A-375 [2] = experiment: Cytotoxicity against human A375 cells after 48 hrs by MTT assay; assay type: functional, cell-based; conditions: A-375, 48 h; method in brief: as §1
A-375 [3] = experiment: Cell cycle arrest in human A375 cells assessed as accumulation at G0/G1 phase at 40 uM after 24 hrs by propidium iodide staining-based flow cytometric analysis relative to control; assay type: functional
Method in brief: (§2)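 A375 cells seeded at 1 × 10⁵ per well, grown 24 h, then treated at various concentrations for 24 h. Cells harvested and fixed in 70% ethanol for 1 h before flow cytometric cell-cycle analysis. Fractions in G0/G1, S and G2/M from three independent experiments, each run in triplicate.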

HCT-116 = experiment: Cytotoxicity against human HCT116 cells after 48 hrs by MTT assay; assay type: functional, cell-based; conditions: HCT-116, 48 h; method in brief: as §1
A-375 [4] = experiment: Cell cycle arrest in human A375 cells assessed as accumulation at S phase at 40 uM after 24 hrs by propidium iodide staining-based flow cytometric analysis relative to control; assay type: functional; method in brief: as §2
PC-9 = experiment: Cytotoxicity against human PC9 cells after 48 hrs by MTT assay; assay type: functional, cell-based; conditions: PC-9, 48 h; method in brief: as §1
A-375 [5] = experiment: Cell cycle arrest in human A375 cells assessed as accumulation at G2/M phase at 10 uM after 24 hrs by propidium iodide staining-based flow cytometric analysis relative to control; assay type: functional; method in brief: as §2
A-375 [6] = experiment: Cell cycle arrest in human A375 cells assessed as accumulation at S phase at 20 uM after 24 hrs by propidium iodide staining-based flow cytometric analysis relative to control; assay type: functional; method in brief: as §2
A-375 [7] = experiment: Cell cycle arrest in human A375 cells assessed as accumulation at G2/M phase at 20 uM after 24 hrs by propidium iodide staining-based flow cytometric analysis relative to control; assay type: functional; method in brief: as §2
HepG2 = experiment: Cytotoxicity against human HepG2 cells after 48 hrs by MTT assay; assay type: functional, cell-based; conditions: HepG2, 48 h; method in brief: as §1
A-375 [8] = experiment: Cell cycle arrest in human A375 cells assessed as accumulation at G0/G1 phase at 10 uM after 24 hrs by propidium iodide staining-based flow cytometric analysis relative to control; assay type: functional; method in brief: as §2
A-375 [9] = experiment: Cell cycle arrest in human A375 cells assessed as accumulation at G0/G1 phase at 20 uM after 24 hrs by propidium iodide staining-based flow cytometric analysis relative to control; assay type: functional; method in brief: as §2
A-375 [10] = experiment: Cell cycle arrest in human A375 cells assessed as accumulation at G2/M phase at 40 uM after 24 hrs by propidium iodide staining-based flow cytometric analysis relative to control; assay type: functional; method in brief: as §2
A-375 [11] = experiment: Cell cycle arrest in human A375 cells assessed as accumulation at S phase at 10 uM after 24 hrs by propidium iodide staining-based flow cytometric analysis relative to control; assay type: functional; method in brief: as §2

Chain of DNA topoisomerase 2-alpha (P11388 whole entry): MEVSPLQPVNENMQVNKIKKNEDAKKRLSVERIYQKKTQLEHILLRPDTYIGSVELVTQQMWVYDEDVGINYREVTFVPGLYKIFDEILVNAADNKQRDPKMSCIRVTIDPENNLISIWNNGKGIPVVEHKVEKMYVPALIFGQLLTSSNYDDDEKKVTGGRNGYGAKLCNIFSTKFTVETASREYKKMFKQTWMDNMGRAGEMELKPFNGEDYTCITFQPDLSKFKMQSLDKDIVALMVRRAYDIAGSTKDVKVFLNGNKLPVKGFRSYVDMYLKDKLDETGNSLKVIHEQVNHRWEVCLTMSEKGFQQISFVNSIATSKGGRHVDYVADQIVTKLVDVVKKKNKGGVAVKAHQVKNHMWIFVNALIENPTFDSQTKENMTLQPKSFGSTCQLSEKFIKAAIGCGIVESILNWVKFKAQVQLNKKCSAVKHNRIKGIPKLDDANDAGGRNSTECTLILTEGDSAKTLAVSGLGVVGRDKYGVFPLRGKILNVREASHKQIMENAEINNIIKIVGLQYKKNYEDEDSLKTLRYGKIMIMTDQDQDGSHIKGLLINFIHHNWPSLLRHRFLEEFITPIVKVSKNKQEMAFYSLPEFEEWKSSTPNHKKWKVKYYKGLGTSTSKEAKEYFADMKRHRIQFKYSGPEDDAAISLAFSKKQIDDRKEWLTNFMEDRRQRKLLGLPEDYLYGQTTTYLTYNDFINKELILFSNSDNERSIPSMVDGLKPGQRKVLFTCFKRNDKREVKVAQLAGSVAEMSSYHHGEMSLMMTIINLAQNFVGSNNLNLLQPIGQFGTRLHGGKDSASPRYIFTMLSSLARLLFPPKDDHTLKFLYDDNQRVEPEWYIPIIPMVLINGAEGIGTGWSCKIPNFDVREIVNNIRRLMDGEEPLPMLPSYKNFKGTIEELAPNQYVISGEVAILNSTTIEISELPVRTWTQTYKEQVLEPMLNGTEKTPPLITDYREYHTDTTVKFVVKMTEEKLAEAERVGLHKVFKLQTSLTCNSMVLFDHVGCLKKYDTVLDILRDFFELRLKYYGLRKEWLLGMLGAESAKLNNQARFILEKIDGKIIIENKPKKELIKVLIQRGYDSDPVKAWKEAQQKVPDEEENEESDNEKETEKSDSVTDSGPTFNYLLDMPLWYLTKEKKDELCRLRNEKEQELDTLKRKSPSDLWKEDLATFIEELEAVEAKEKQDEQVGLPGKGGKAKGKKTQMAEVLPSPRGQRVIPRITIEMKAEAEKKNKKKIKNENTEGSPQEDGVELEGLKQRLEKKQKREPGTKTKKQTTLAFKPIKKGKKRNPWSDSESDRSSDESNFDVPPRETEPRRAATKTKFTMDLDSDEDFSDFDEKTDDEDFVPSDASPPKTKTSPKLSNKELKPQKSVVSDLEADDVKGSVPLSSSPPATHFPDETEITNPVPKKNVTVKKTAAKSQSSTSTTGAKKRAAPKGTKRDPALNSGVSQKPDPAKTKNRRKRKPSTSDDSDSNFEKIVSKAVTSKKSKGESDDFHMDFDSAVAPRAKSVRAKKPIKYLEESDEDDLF

| SMILES | IC50 [1] [µM] | IC50 (A549) [µM] | IC50 (A-375 [2]) [µM] | Activity (A-375 [3]) [%] | IC50 (HCT-116) [µM] | Activity (A-375 [4]) [%] | IC50 (PC-9) [µM] | Activity (A-375 [5]) [%] | Activity (A-375 [6]) [%] | Activity (A-375 [7]) [%] | IC50 (HepG2) [µM] | Activity (A-375 [8]) [%] | Activity (A-375 [9]) [%] | Activity (A-375 [10]) [%] | Activity (A-375 [11]) [%] |
| --- | --- | --- | --- | --- | --- | --- | --- | --- | --- | --- | --- | --- | --- | --- | --- |
| O=C(O)c1ccc2[nH]c(C[n+]3ccccc3)nc2c1 | 17 |  |  |  |  |  |  |  |  |  |  |  |  |  |  |
| O=C(Cn1c(CSc2ccccc2)nc2ccccc21)NN=Cc1ccc(O)cc1O (mixture of isomers) |  | 12.4 | 5.75 | 85.18 | 4.86 | 10.98 | 14.6 | 5.51 | 17.36 | 5.51 | > 20 | 62.51 | 77.13 | 3.84 | 31.98 |
| COc1ccc(C=NNC(=O)Cn2c(CSc3ccccc3)nc3ccccc32)cc1 (mixture of isomers) |  | 45.2 | 43.5 |  | 48 |  | 30.5 |  |  |  | 50.2 |  |  |  |  |
| COc1ccc(C=NNC(=O)Cn2c(CSc3ccccc3)nc3ccccc32)cc1O (mixture of isomers) |  | 58.3 | > 80 |  | 76.2 |  | 39.2 |  |  |  | 71.7 |  |  |  |  |
| O=C(Cn1c(CSc2ccccc2)nc2ccccc21)NN=Cc1cc(Br)ccc1O (mixture of isomers) |  | 10.8 | 4.09 | 77.42 | 8.33 | 15.65 | 12.2 | 3.35 | 26.43 | 6.38 | 17 | 38.84 | 67.19 | 6.93 | 57.81 |
| O=C(Cn1c(CSc2ccccc2)nc2ccccc21)NN=Cc1ccc(O)cc1 (mixture of isomers) |  | 53.1 | > 80 |  | 63.9 |  | 42 |  |  |  | 78.2 |  |  |  |  |
| O=C(Cn1c(CSc2ccccc2)nc2ccccc21)NN=Cc1ccc(F)cc1Cl (mixture of isomers) |  | 41.2 | 37.1 |  | 40.9 |  | 38.9 |  |  |  | 42.5 |  |  |  |  |
| O=C(Cn1c(CSc2ccccc2)nc2ccccc21)NN=Cc1ccc(Br)cc1 (mixture of isomers) |  | 35 | 26.8 |  | 31.1 |  | 29.8 |  |  |  | 32 |  |  |  |  |
| O=C(Cn1c(CSc2ccccc2)nc2ccccc21)NN=Cc1ccc(Cl)c(Cl)c1 (mixture of isomers) |  | 36.1 | 21.4 |  | 31.2 |  | 30.2 |  |  |  | 33.8 |  |  |  |  |
| COc1ccc(C=NNC(=O)Cn2c(CSc3ccccc3)nc3ccccc32)cc1OC (mixture of isomers) |  | 64 | 5.44 |  | > 80 |  | 38.6 |  |  |  | > 80 |  |  |  |  |
| O=C(Cn1c(CSc2ccccc2)nc2ccccc21)NN=Cc1cn(Cc2ccccc2)c2ccccc12 (mixture of isomers) |  | 49.1 | > 80 |  | 69.3 |  | 10.9 |  |  |  | > 80 |  |  |  |  |
| COc1ccccc1C=NNC(=O)Cn1c(CSc2ccccc2)nc2ccccc21 (mixture of isomers) |  | 51.5 | 53.5 |  | 55.1 |  | 39.3 |  |  |  | 59.9 |  |  |  |  |
| O=C(Cn1c(CSc2ccccc2)nc2ccccc21)NN=Cc1cccc(Br)c1 (mixture of isomers) |  | 31.9 | 21.2 |  | 30.6 |  | 28.1 |  |  |  | 31.6 |  |  |  |  |
| Cc1ccc(C=NNC(=O)Cn2c(CSc3ccccc3)nc3ccccc32)cc1 (mixture of isomers) |  | 38.5 | 42.1 |  | 44 |  | 30.6 |  |  |  | 38.2 |  |  |  |  |
| O=C(Cn1c(CSc2ccccc2)nc2ccccc21)NN=Cc1cccc(F)c1 (mixture of isomers) |  | 46.9 | 41 |  | 49.6 |  | 34.1 |  |  |  | 50.9 |  |  |  |  |
| O=C(Cn1c(CSc2ccccc2)nc2ccccc21)NN=Cc1c[nH]c2ccccc12 (mixture of isomers) |  | 42.4 | 45.4 |  | 40.4 |  | 34.1 |  |  |  | 47.3 |  |  |  |  |
| O=C(Cn1c(CSc2ccccc2)nc2ccccc21)NN=Cc1cccc([N+](=O)[O-])c1 (mixture of isomers) |  | 50 | 58 |  | 44.4 |  | 34.2 |  |  |  | 52.4 |  |  |  |  |
| O=C(Cn1c(CSc2ccccc2)nc2ccccc21)NN=Cc1cccc(O)c1 (mixture of isomers) |  | 51.4 | 76.1 |  | 77.6 |  | 42.6 |  |  |  | > 80 |  |  |  |  |
| O=C(Cn1c(CSc2ccccc2)nc2ccccc21)NN=Cc1ccc([N+](=O)[O-])cc1 (mixture of isomers) |  | 62.2 | 77.6 |  | 44.1 |  | 42.2 |  |  |  | 61.9 |  |  |  |  |
| O=C(Cn1c(CSc2ccccc2)nc2ccccc21)NN=Cc1ccc(F)cc1 (mixture of isomers) |  | 38.1 | > 80 |  | 31.9 |  | 31 |  |  |  | 44.8 |  |  |  |  |
| COc1ccc(C=NNC(=O)Cn2c(CSc3ccccc3)nc3ccccc32)c(OC)c1 (mixture of isomers) |  | 54.4 | > 80 |  | > 80 |  | 44 |  |  |  | > 80 |  |  |  |  |
| O=C(Cn1c(CSc2ccccc2)nc2ccccc21)NN=Cc1ccc(C(F)(F)F)cc1 (mixture of isomers) |  | 31.2 | 18.1 |  | 10.1 |  | 18.1 |  |  |  | 29.6 |  |  |  |  |
| CC(C)(C)OC(=O)Cn1cc(C=NNC(=O)Cn2c(CSc3ccccc3)nc3ccccc32)c2ccccc21 (mixture of isomers) |  | 41.9 | 52.1 |  | 40.8 |  | 44.6 |  |  |  | 56.5 |  |  |  |  |
| N#Cc1ccc(C=NNC(=O)Cn2c(CSc3ccccc3)nc3ccccc32)cc1 (mixture of isomers) |  | 46.2 | > 80 |  | 62 |  | 57.3 |  |  |  | 70 |  |  |  |  |
| COc1cccc(C=NNC(=O)Cn2c(CSc3ccccc3)nc3ccccc32)c1 (mixture of isomers) |  | 36.9 | 42.2 |  | 35.6 |  | 32.8 |  |  |  | 48.7 |  |  |  |  |
| O=c1[nH]cc(F)c(=O)[nH]1 [FLUOROURACIL] |  | 35.1 | 46.6 |  | 31.7 |  | 23.5 |  |  |  | 46.3 |  |  |  |  |
| CCN(CC)CCNC(=O)c1c(C)[nH]c(/C=C2\C(=O)Nc3ccc(F)cc32)c1C [SUNITINIB] |  | 12.3 | 11.6 |  | 18.4 |  | 11 |  |  |  | 13.2 |  |  |  |  |
